# ChEMBL document CHEMBL1125091, “Antiulcer agents. 4-substituted 2-guanidinothiazoles: reversible, competitive, and selective inhibitors of gastric H+,K(+)-ATPase” (J Med Chem, 1990)
# Active and inactive are the calls of the source. The rule behind the calls is not given here.
# Experiments:
# [1] = tested on: Rattus norvegicus; assay: Gastric antisecretory activity against gastric secretion in the pylorus-ligated rat at a dose of 60 mg/Kg; type: functional, Stomach
# Procedure, shortened: (§1)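 Conscious rats, pylorus ligated under ether anesthesia; drug or vehicle injected into the duodenum. Killed 2 h after surgery. Stomach contents centrifuged, then titrated to pH 7.0 for acid output (uEq/h per 100 g body weight). Inhibition calculated versus vehicle-treated rats. Means ± SE of 5-10 animals; Student's t test, p < 0.05.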
# [2] = tested on: Potassium-transporting ATPase (Canis familiaris); assay: Percent inhibition of gastric proton-pump enzyme H+/K+ ATPase was determined at 50 uM; conditions: Canis lupus familiaris, Stomach
# [3] = target: Potassium-transporting ATPase (Canis familiaris); assay: Inhibitory activity against dog gastric proton-pump enzyme H+/K+ ATPase
# [4] = target: Potassium-transporting ATPase (Canis familiaris); assay: Inhibitory activity of gastric proton-pump enzyme H+/K+ ATPase was determined at 50 uM
# [5] = tested on: Rattus norvegicus; assay: Gastric antisecretory activity against gastric secretion in the pylorus-ligated rat at a dose of 33 mg/Kg; type: functional, Stomach; procedure, shortened: as §1
# [6] = tested on: Rattus norvegicus; assay: Gastric antisecretory activity against gastric secretion in the pylorus-ligated rat at a dose of 60 mg/kg; type: functional, Stomach; procedure, shortened: as §1
# [7] = target: Potassium-transporting ATPase (Canis familiaris); assay: The compound was tested in vitro for inhibition of gastric proton-pump enzyme H+/K+ ATPase
# [8] = tested on: Rattus norvegicus; assay: Gastric antisecretory activity against gastric secretion in the pylorus-ligated rat at a dose of 10 mg/Kg; type: functional, Stomach; procedure, shortened: as §1
# [9] = tested on: Canis familiaris; assay: Antisecretory activity in Heidenhain pouch dog model at 2 mg/kg, iv; type: functional, organism-based; design: dose 2 mg/kg; conditions: Canis lupus familiaris
# Procedure, shortened: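 Heidenhain pouch dogs on pentagastrin infusion; drug or vehicle given iv at 2 mg/kg, 90 min after the infusion started. Gastric juice collected at 30-min intervals, ten collections per dog. Acid titrated to pH 7.4 with 0.1 N NaOH. Effect = lowest acid output after drug versus mean output immediately before drug.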
# [10] = tested on: Rattus norvegicus; assay: Gastric antisecretory activity against gastric secretion in the pylorus-ligated rat at a dose of 30 mg/Kg; type: functional, Stomach; procedure, shortened: as §1
# [11] = tested on: Rattus norvegicus; assay: Gastric antisecretory activity against gastric secretion in the pylorus-ligated rat at a dose of 26 mg/Kg; type: functional, Stomach; procedure, shortened: as §1
# [12] = target: Dog Kidney Na+, K+-ATPase (Canis lupus familiaris, UniProt P50997); assay: Tested against canine renal Na+/K+ ATPase
# [13] = species: Rattus norvegicus; assay: Antisecretory activity in a pylorus-ligated rat model
# [14] = tested on: Potassium-transporting ATPase (Canis familiaris); assay: Percent inhibition of gastric proton-pump enzyme H+/K+ ATPase was determined at 10 uM; conditions: Canis lupus familiaris, Stomach
Compound,Activity [1],inhibition [2],IC50 [3],further results
Cl.N=C(N)Nc1nc(-c2ccc(O)c(O)c2)cs1,-149%,100%,1.5 µM,
Cc1ccc2c(-c3csc(N=C(N)N)n3)c[nH]c2c1.Cl,42%,64%,,
N=C(N)Nc1nc2c(s1)CCc1ccccc1-2,,,,IC50 [4]: 21 µM
Cc1ccc(-c2csc(N=C(N)N)n2)[nH]1.O=C(O)/C=C\C(=O)O,,76%,45 µM,Activity [5]: 50%
Cc1cc(-c2nc(N=C(N)N)sc2C)c[nH]1,,100%,1.2 µM,Activity [6]: 36%; IC50 [7]: 1 µM
Cc1[nH]c2ccccc2c1-c1nc(N=C(N)N)sc1C.Cl,78%,,,Activity [8]: 51%; IC50 [4]: 6.2 µM; Activity [9]: inactive
Cl.N=C(N)Nc1nc(-c2c[nH]c3ccc(Cl)cc23)cs1,22%,89%,1.8 µM,IC50 [7]: 1.8 µM
COc1ccc2[nH]cc(-c3csc(NC(=N)NCc4ccccc4)n3)c2c1.Cl,48%,95%,4.3 µM,
Cl.N/C(=N\Cc1ccccc1)Nc1nc(-c2ccc(O)c(O)c2)cs1,,111%,0.3 µM,Activity [10]: 2.5%
Cl.N=C(NCc1ccccc1)Nc1nc(-c2c[nH]c3ccc(Br)cc23)cs1,52%,105%,0.7 µM,
CC(=O)Oc1ccc(-c2csc(N=C(N)N)n2)cc1OC(C)=O.Cl,,,,IC50 [4]: 27 µM; Activity [10]: 15%
Cc1[nH]ccc1-c1csc(NC(=N)NCc2ccccc2)n1.O=C(O)/C=C\C(=O)O,,93%,6 µM,Activity [10]: 60%
Cc1sc(NC(=N)NCc2ccccc2)nc1-c1c[nH]c2ccc(Cl)cc12,-59%,101%,,
CC(=O)Oc1ccc(-c2csc(NC(=N)NCc3ccccc3)n2)cc1OC(C)=O.Cl,,,,IC50 [4]: > 50 µM; Activity [10]: -1%
Br.COc1ccc(-c2csc(N=C(N)N)n2)cc1,87%,,,Activity [8]: 27%; Activity [10]: 26%
Cc1cc(-c2csc(N=C(N)N)n2)c[nH]1,,70%,25 µM,Activity [11]: 50%; IC50 [12]: > 100 µM
CN/C(=N\CCSCc1nc[nH]c1C)NC#N [CIMETIDINE],,,,ED50 [13]: 11 mg/kg
Cc1sc(N=C(N)N)nc1-c1c[nH]c2ccc(Cl)cc12,,99%,0.59 µM,

Compound,Activity [1],inhibition [2],IC50 [3],further results
Cc1sc(N=C(N)N)nc1-c1c[nH]c(C=O)c1,,77%,28 µM,
Cc1cccc2c(-c3csc(N=C(N)N)n3)c[nH]c12,,,7.6 µM,inhibition [14]: 55%
Cc1cc(-c2nc(NC(=N)Nc3ccccc3)sc2C)c[nH]1,,83%,9.8 µM,
Cc1cccc(-c2csc(N=C(N)N)n2)c1,,60%,32 µM,
N=C(N)Nc1nc(-c2ccc(F)cc2)cs1,,61%,33 µM,
N=C(N)Nc1nc(-c2cccc(Cl)c2)cs1,,48%,53 µM,
Cc1[nH]c2ccccc2c1-c1csc(N=C(N)N)n1,,85%,9 µM,
Cc1[nH]c2ccccc2c1-c1csc(NC(=N)NCc2ccccc2)n1,,102%,1.7 µM,
Cl.N=C(N)Nc1nc(-c2c[nH]c3ccc(Br)cc23)cs1,-43%,,0.96 µM,inhibition [14]: 90%
COC(=O)c1ccc2[nH]cc(-c3csc(NC(=N)NCc4ccccc4)n3)c2c1,,94%,3.1 µM,
Cc1[nH]ccc1-c1nc(N=C(N)N)sc1C.Cl,46%,102%,1.3 µM,IC50 [7]: 1 µM
Cc1sc(N=C(N)N)nc1-c1c[nH]c2ccccc12,,92%,7.6 µM,
Cc1[nH]c2ccccc2c1-c1nc(NC(=N)NCc2ccccc2)sc1C.Cl,69%,,,IC50 [4]: 5.3 µM; Activity [10]: 47%
CC(=O)Nc1ccc2[nH]cc(-c3csc(NC(=N)NCc4ccccc4)n3)c2c1,,66%,23.8 µM,
CN(C)Cc1cccc(-c2csc(N=C(N)N)n2)c1,,56%,37 µM,
CN(C)Cc1cc(-c2csc(N=C(N)N)n2)c[nH]1,,94%,9 µM,
N=C(NCc1ccccc1)Nc1nc(-c2c[nH]c3ccc(OCc4ccccc4)cc23)cs1,,90%,1.8 µM,
Cc1[nH]c(-c2csc(N=C(N)N)n2)cc1CN(C)C,,87%,11 µM,
